This is a sample that favours compounds with a hit; in the whole collection about 3.5% have one here.
RGS4 inh = inhibitors of human RGS4; P49798; HEK293 M3R/RGS4 inducible, Fluo-4 calcium flux; hits give high values; triggered by carbachol at its EC20; B-score at 10 µM; actives 0.45% (n = 310,000);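 active = B-score, a plate-corrected calcium signal, over three deviations above library mean, with baseline fluorescence within five deviations of library mean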;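 note: RGS4 expression induced by doxycycline in cells with stable M3 receptor; B-score is computed from the integrated fluorescence ratio over baseline after carbachol; higher B-score means a larger calcium signal and so more RGS4 inhibition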
Target sequence (P49798 whole entry, looked up): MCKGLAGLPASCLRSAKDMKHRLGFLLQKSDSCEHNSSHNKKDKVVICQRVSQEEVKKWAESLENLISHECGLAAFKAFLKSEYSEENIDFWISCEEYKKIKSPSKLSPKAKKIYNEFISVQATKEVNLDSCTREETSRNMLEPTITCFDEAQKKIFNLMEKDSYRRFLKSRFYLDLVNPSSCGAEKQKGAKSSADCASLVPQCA
MrgX1 PAM = allosterically activates human MrgX1 receptor signaling | Q96LB2 | MrgX1-HEK293, Fluo-4 calcium flux, FDSS; hits give high values | B-score at 10 µM | actives 0.63% (n = 310,000) | AID 588675;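 active = plate-corrected calcium response at least 3 library SD above typical, normal starting fluorescence, not activating the receptor alone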;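 note: compound read alongside a low EC10 to EC30 dose of BAM8-22 agonist; peak minus trough fluorescence over baseline measured at the second addition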
Target sequence (Q96LB2 whole entry, looked up): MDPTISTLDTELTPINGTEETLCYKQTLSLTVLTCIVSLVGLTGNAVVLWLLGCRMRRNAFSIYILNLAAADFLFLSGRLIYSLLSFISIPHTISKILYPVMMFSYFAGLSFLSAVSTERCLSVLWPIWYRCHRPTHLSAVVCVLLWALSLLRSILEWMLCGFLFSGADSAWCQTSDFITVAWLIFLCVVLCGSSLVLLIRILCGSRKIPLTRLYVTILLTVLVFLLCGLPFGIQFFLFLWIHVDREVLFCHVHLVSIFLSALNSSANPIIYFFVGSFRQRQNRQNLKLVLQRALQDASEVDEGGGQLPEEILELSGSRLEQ
MrgX1 antagonist = antagonists of human MrgX1 receptor. Q96LB2. MRGX1-HEK293 calcium flux, Fluo-4, BAM8-22 antagonism; hits give low values. B-score at 10 µM. actives 1.3% (n = 310,000). AID 588676;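 active = calcium-response B-score plate-corrected more than 3 library SD below zero, starting fluorescence within 5 deviations, no agonist response on first addition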;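 note: peak minus trough fluorescence over baseline after final BAM8-22 challenge near maximal dose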
MrgX1 agonist = agonists of human MrgX1 receptor | Q96LB2 | MrgX1-HEK293 cells, Fluo-4 calcium fluorescence, agonist mode; hits give high values | B-score at 10 µM | actives 0.44% (n = 310,000) | AID 588627;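 active = calcium response B-score plate-corrected fluorescence ratio at least 3 library SD, with starting fluorescence B-score inside 5 SD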
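Material: MrgX1-expressing HEK293 cells / Dosing: compound as first of three additions / Incubation: overnight seeding, then 1 h dark dye loading / Signal: Fluo-4 NW calcium fluorescence / Evaluation: B-scored fluorescence response ratio / Benchmarks: positive and negative control wells on each plate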
RGS4 act = RGS4 potentiation or activation | HEK293 M3R/inducible RGS4, carbachol calcium flux Fluo4; hits give low values | B-score at 10 µM | actives 0.92% (n = 310,000) | AID 463111;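 active = B-score of the integrated calcium signal more than 4 SD below the library mean, with starting fluorescence not abnormally high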;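 note: negative B-score means reduced calcium response which marks RGS4 activation or potentiation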
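System – HEK293 FlpIn-TREx cells, stable M3R, doxycycline-inducible RGS4 · Reagent – ECmax carbachol challenge · Times – compound preincubation 20 min at room temperature before agonist · Technique – Fluo4 fluorescence kinetic imaging of calcium · Measure – B score of integrated Fluo4 ratio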
MrgX1 PAM conf = reconfirmed allosteric activator of human MrgX1 receptor; MrgX1-HEK293, Fluo-4 calcium fluorescence, FDSS; activation (ratio percentage), % at 10 µM; actives 13% (n = 1,200); shares compounds with MrgX1 PAM; AID 602413;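 active = ratio at least 3 SD above the weak peptide control, stable starting fluorescence, no direct agonism earlier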;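 note: compound followed by low BAM8-22 agonist challenge near EC20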
HEK293 Ca flux = activity in parental HEK293 cells lacking MrgX1; shares compounds with MrgX1 antagonist; Fluo-4 calcium fluorescence, FDSS; fluorescence ratio F(max-min)/F0 at 10 µM; actives 2% (n = 4,000);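 active = duplicate-averaged calcium fluorescence ratio at least three times the standard deviation of buffer wells, a nonspecific response in parental cells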
HEK293 Ca counter = MrgX1 allosteric activator counter-screen hit in parental HEK293 cells; shares compounds with MrgX1 antagonist; parental HEK293 calcium flux, Fluo-4 fluorescence ratio; hits give high values; fluorescence ratio F(max-min)/F0 at 10 µM; actives 0.4% (n = 4,000);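 active = calcium fluorescence ratio, averaged over duplicates, at least 3 SD of the buffer-well ratio, meaning a nonspecific response in receptor-free cells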;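 note: untransfected parental HEK293 lacking MrgX1 used as counterscreen for MrgX1 allosteric activators; fluorescence change taken during the second addition on a kinetic imager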
HEK293 Ca cntr2 = MrgX1 activator counter-screen hit in parental HEK293 cells. Fluo-4 calcium fluorescence (FDSS); hits give high values. shares compounds with MrgX1 antagonist. fluorescence ratio F(max-min)/F0 at 10 µM. actives 8.7% (n = 4,000);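 active = calcium fluorescence ratio at least three times the spread of buffer wells, meaning a non-specific response in parental cells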
Starred values were filed as active, the others as inactive.

CCCOCc1ccc(O)c2ncccc12 was read as RGS4 inh inactive, MrgX1 PAM inactive, MrgX1 antagonist inactive, MrgX1 agonist inactive and RGS4 act inactive.
For COc1cccc(NC(=O)Nc2nnc(N3C(C)CCCC3C)s2)c1 (centres undefined) the results were RGS4 inh inactive, MrgX1 PAM inactive, MrgX1 antagonist inactive, MrgX1 agonist inactive and RGS4 act inactive.
Cc1cccc(Oc2ncnc3oc(-c4ccccc4)cc23)c1C was read as RGS4 inh inactive, MrgX1 PAM 12.3*, MrgX1 antagonist inactive, MrgX1 agonist inactive, RGS4 act inactive, MrgX1 PAM conf 7.6%*, HEK293 Ca flux inactive, HEK293 Ca counter inactive and HEK293 Ca cntr2 inactive.
`COc1ccc(/C=C(\C#N)c2n[nH]c(Cn3cncn3)n2)cc1` gave RGS4 inh inactive, MrgX1 PAM inactive, MrgX1 antagonist inactive, MrgX1 agonist inactive and RGS4 act inactive.
`COc1ccc(-c2csc(NC(=O)CS(=O)(=O)c3ccccc3)n2)cc1` gave RGS4 inh inactive, MrgX1 PAM 12.2*, MrgX1 antagonist inactive, MrgX1 agonist inactive, RGS4 act inactive, MrgX1 PAM conf 6.8%*, HEK293 Ca flux inactive, HEK293 Ca counter inactive and HEK293 Ca cntr2 inactive.
Cc1cc[n+](-c2[nH]c(=O)sc2/C=N/NC([S-])=Nc2ccccc2)cc1 was read as RGS4 inh inactive, MrgX1 PAM inactive, MrgX1 antagonist inactive, MrgX1 agonist inactive and RGS4 act inactive.
For CC(C(=O)NCCN1C(=O)S/C(=C\c2cccs2)C1=O)N1C(=O)c2ccccc2C1=O (centres undefined) the results were RGS4 inh inactive, MrgX1 PAM inactive, MrgX1 antagonist inactive, MrgX1 agonist inactive and RGS4 act inactive.
Screening OC[C@H]1O[C@@H](n2cnc3c(Nc4ccccc4)ncnc32)[C@H](O)[C@@H]1O returned RGS4 inh inactive, MrgX1 PAM 7.07*, MrgX1 antagonist inactive, MrgX1 agonist inactive, RGS4 act inactive, MrgX1 PAM conf inactive, HEK293 Ca flux inactive, HEK293 Ca counter inactive and HEK293 Ca cntr2 inactive.
Screening O=c1c2ccccc2nc(/C=C/c2ccc([N+](=O)[O-])cc2)n1CCCO returned RGS4 inh inactive, MrgX1 PAM inactive, MrgX1 antagonist inactive, MrgX1 agonist inactive and RGS4 act inactive.
CC(C)(C)OC(=O)N1CCC(CNC(=O)c2ccc(F)cc2)CC1 was read as RGS4 inh inactive, MrgX1 PAM 34.5*, MrgX1 antagonist inactive, MrgX1 agonist inactive, RGS4 act inactive, MrgX1 PAM conf inactive, HEK293 Ca flux inactive, HEK293 Ca counter inactive and HEK293 Ca cntr2 inactive.
Screening O=C(NC12CC3CC(CC(C3)C1)C2)c1cc(F)c(F)c(F)c1F returned RGS4 inh inactive, MrgX1 PAM 6.57*, MrgX1 antagonist inactive, MrgX1 agonist inactive, RGS4 act inactive, MrgX1 PAM conf inactive, HEK293 Ca flux inactive, HEK293 Ca counter inactive and HEK293 Ca cntr2 inactive.
For CC1(C)Cc2c(C#N)c(N3CCN(C(=O)c4ccccc4)CC3)nc(-c3ccco3)c2CS1 the results were MrgX1 PAM inactive, MrgX1 antagonist inactive and MrgX1 agonist inactive.
`CCCC(CCC(=O)NC1CCCCC1)C(=O)O` (centres undefined) gave RGS4 inh inactive, MrgX1 PAM inactive, MrgX1 antagonist inactive, MrgX1 agonist inactive and RGS4 act inactive.

Screening data (PubChem BioAssay)
